Results as given in ChEMBL document CHEMBL3421533, “The Discovery of Orally Bioavailable Tyrosine Threonine Kinase (TTK) Inhibitors: 3-(4-(heterocyclyl)phenyl)-1H-indazole-5-carboxamides as Anticancer Agents” (J Med Chem, 2015).

Columns and labels:
[1] = Oral bioavailability in dog; type: ADME, organism-based, Canis lupus familiaris; settings: in vivo
BT-474 = experiment: Cytotoxicity against human BT474 cells after 5 days by sulforhodamine B assay; type: functional; settings: BT-474, 120 h
Summary of the method: (§1)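 Cancer lines were seeded at 800–6000 cells per well according to growth rate, 24 h before compound overlay. After culture, cells were fixed in situ and stained with sulforhodamine B. GI50 values were derived by curve fitting.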

[2] = Plasma protein binding in human; type: ADME, cell-free; settings: read-out: PPB (converted)
T47D = experiment: Cytotoxicity against human T47D cells after 5 days by sulforhodamine B assay; type: functional; settings: 120 h; summary of the method: as §1
DU-145 = experiment: Cytotoxicity against human DU145 cells after 5 days by sulforhodamine B assay; type: functional; settings: DU-145, 120 h; summary of the method: as §1
[3] = Toxicity in po dosed athymic CD1 nude mouse assessed as body weight loss in excess 20% and deemed moribund administered as qd for 21 days measured 3 times per week during compound dosing; type: organism-based; settings: in vivo
HCT-116 = experiment: Induction of chromosome segregation defect in human HCT116 cells assessed as anaphase and telophase cells with lagging chromosomes at 500 nM incubated for 6 hrs post double thymidine block by DAPI staining-based immunofluorescence microscopic analysis (reference value: 19 +/- 2%); type: functional
[4] = Cytotoxicity against human SKBR3 cells after 5 days by sulforhodamine B assay; type: functional; settings: SK-BR-3, 120 h; summary of the method: as §1
[5] = biological target: Mitogen-activated protein kinase 10 (Homo sapiens, UniProt P53779); experiment: Inhibition of human JNK3 by millipore radiometric assay
Summary of the method: (§2)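 Radiometric profiling against a 278-kinase panel was done with ATP at Km. Half-maximal inhibitory concentrations were then determined for the kinases most inhibited.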

HT-29 = experiment: Cytotoxicity against human HT-29 cells after 5 days by sulforhodamine B assay; type: functional; settings: HT-29, 120 h; summary of the method: as §1
[6] = biological target: Proto-oncogene tyrosine-protein kinase receptor Ret (Homo sapiens, UniProt P07949, V804M); experiment: Inhibition of human Ret V804M mutant by millipore radiometric assay; summary of the method: as §2
[7] = Half life in iv dosed dog; type: ADME, organism-based, Canis lupus familiaris; settings: in vivo
Aurora kinase A = biological target: T1, Aurora kinase A (Homo sapiens, UniProt O14965); experiment: Inhibition of AURKA (unknown origin) transfected in human HCT116 cells after 4 hrs by near infrared imager analysis; type: cell-based, HCT-116
T1 sequence (O14965 whole entry): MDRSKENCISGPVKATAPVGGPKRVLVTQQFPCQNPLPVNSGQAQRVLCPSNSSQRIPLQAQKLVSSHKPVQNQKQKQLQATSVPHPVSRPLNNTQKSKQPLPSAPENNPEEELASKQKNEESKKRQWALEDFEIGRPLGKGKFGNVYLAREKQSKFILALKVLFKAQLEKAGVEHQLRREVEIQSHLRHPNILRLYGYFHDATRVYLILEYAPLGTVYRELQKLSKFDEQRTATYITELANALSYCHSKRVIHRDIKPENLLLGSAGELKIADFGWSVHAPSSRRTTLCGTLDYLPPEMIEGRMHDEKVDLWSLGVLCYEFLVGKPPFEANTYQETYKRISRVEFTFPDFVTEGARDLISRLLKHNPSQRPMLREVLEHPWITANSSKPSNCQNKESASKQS
Summary of the method: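 HCT116 cells transfected with wild-type TTK were arrested with nocodazole (200 ng/mL, 17 h). They were pretreated with MG132 (15 μM, 30 min), then exposed to compound or DMSO for 4 h. Blots were probed for phospho-TTK (Thr12/Ser15), phospho-Aurora A (Thr288)/B (Thr232), TTK and GAPDH. Bands were quantified by near-infrared imaging, and EC50 was fitted.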

MDA-MB-468 = experiment: Antitumor activity against human MDA-MB-468 cells xenografted in CB-17 SCID mouse assessed as tumor growth inhibition at 30 mg/kg, po qd administered for 21 days measured 3 times per week during compound dosing relative to vehicle-treated control; type: functional; settings: MDA-MB-468, 504 h, read-out: TGI
Summary of the method: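 Groups (n = 5) were randomized at a mean tumor volume of 80–120 mm³. Oral daily dosing for 21 days in 10% NMP/40% PEG400/50% DI water, top dose 30 mg/kg. Tumors were measured three times weekly, volume x²y/2, and TGI was computed against vehicle.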

[8] = Half life in human liver microsomes at 1 uM by LC-MS analysis; type: ADME
[9] = Half life in mouse liver microsomes at 1 uM by LC-MS analysis; type: ADME; settings: liver microsomes
MCF7 = experiment: Cytotoxicity against human MCF7 cells after 5 days by sulforhodamine B assay; type: functional; settings: MCF7, 120 h; summary of the method: as §1
SW-620 = experiment: Cytotoxicity against human SW620 cells after 5 days by sulforhodamine B assay; type: functional; settings: SW-620, 120 h; summary of the method: as §1
[10] = Cytotoxicity against human TOV21G cells after 5 days by sulforhodamine B assay; type: functional; settings: 120 h; summary of the method: as §1
[11] = Antitumor activity against human HCT116 cells xenografted in athymic CD1 nude mouse assessed as tumor growth inhibition at 23 mg/kg, po qd administered for 21 days measured 3 times per week during compound dosing relative to vehicle-treated control; type: functional; settings: HCT-116, 504 h, read-out: TGI
Summary of the method: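 HCT116 cells (5 million) were injected subcutaneously into the right flank of 6–8 week old female athymic CD-1 nude mice. At a mean tumor volume of 80–120 mm³, mice were randomized (n = 8). Dosing was oral, daily for 21 days, in 10% NMP/40% PEG400/50% DI water, at the MTD and ~2/3 MTD. Tumors were measured three times weekly, volume x²y/2, and TGI was taken against vehicle.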

[12] = Cytotoxicity against human OVCAR3 cells after 5 days by sulforhodamine B assay; type: functional, OVCAR-3
SW48 = experiment: Cytotoxicity against human SW48 cells after 5 days by sulforhodamine B assay; type: functional; settings: SW48, 120 h; summary of the method: as §1
[13] = Plasma protein binding in mouse; type: ADME; settings: read-out: PPB (converted)

Proto-oncogene tyrosine-protein kinase receptor Ret, sequence (P07949 29-1114 V804M limits assumed): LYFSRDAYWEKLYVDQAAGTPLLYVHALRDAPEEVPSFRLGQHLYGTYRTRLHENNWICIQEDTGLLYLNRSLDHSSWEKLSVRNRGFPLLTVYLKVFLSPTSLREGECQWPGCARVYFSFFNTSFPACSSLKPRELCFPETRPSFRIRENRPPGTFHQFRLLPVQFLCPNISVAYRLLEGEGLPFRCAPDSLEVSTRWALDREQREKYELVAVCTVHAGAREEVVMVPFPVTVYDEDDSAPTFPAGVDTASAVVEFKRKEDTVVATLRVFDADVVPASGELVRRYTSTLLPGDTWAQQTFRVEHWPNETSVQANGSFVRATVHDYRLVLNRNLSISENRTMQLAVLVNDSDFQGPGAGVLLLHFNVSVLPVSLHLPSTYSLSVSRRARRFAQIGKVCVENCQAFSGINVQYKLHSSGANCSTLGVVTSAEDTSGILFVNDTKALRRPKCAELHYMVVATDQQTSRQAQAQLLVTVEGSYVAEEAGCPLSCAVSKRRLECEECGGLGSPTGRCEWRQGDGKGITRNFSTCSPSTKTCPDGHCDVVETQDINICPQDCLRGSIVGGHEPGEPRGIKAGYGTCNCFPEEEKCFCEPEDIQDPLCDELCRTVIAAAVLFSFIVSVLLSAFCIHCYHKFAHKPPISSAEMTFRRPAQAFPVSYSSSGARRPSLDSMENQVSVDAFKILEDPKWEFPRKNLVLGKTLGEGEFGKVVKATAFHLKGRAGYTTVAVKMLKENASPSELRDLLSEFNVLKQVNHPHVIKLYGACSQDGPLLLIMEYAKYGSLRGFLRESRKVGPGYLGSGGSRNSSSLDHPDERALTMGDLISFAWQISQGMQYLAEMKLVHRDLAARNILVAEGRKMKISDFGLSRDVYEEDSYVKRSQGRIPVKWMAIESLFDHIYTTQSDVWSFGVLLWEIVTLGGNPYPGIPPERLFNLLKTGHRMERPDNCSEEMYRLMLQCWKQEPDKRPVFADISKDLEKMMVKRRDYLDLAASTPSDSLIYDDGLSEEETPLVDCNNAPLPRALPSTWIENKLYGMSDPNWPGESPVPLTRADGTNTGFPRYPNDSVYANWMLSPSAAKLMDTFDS
Mitogen-activated protein kinase 10, sequence (P53779 whole entry): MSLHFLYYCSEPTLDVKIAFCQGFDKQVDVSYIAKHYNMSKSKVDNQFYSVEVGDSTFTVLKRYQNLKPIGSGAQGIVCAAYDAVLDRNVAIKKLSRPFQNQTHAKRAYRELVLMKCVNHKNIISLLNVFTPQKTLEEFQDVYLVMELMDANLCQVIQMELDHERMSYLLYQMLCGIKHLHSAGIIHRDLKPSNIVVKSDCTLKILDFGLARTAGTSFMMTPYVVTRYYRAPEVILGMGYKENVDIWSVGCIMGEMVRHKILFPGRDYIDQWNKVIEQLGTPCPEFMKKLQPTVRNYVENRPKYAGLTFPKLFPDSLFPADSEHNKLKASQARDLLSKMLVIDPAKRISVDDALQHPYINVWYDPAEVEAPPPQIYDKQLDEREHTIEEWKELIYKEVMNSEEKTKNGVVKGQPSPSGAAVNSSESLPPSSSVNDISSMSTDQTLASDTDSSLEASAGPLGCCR

O=C(N[C@@H](c1ccccn1)C1CC1)c1ccc2[nH]nc(-c3ccc(N4[C@H]5CC[C@H]4CC(O)C5)cc3)c2c1 (stereo in doubt; 75)
bioavailability [1]: 43% | GI50 (BT-474): 15 nM | fraction unbound [2]: 0.022 | GI50 (T47D): 20 nM | GI50 (DU-145): 17 nM | MTD at 504 h [3]: 35 mg/kg | Activity (HCT-116): 94% | GI50 [4]: 8 nM | IC50 [5]: 68 nM | GI50 (HT-29): 18 nM | IC50 [6]: 280 nM | half-life [7]: 1.2 h | EC50 (Aurora kinase A): > 6000 nM | inhibition in vivo at 30 mg/kg (MDA-MB-468): 98% | half-life at 1 µM [8]: > 1 h | half-life at 1 µM [9]: > 1 h | GI50 (MCF7): 15 nM | GI50 (SW-620): 30 nM | GI50 [10]: 16 nM | inhibition in vivo at 23 mg/kg [11]: 55% | GI50 [12]: 80 nM | GI50 (SW48): 19 nM | fraction unbound [13]: 0.042
